{"source": "ChEMBL document CHEMBL4613235", "about": "“A scaffold replacement approach towards new sirtuin 2 inhibitors” (Bioorg Med Chem, 2020)", "key": {"[1]": {"target": "T1, NAD-dependent protein deacetylase sirtuin-2 (Homo sapiens) (UniProt Q8IXJ6)", "T1 sequence (whole entry)": "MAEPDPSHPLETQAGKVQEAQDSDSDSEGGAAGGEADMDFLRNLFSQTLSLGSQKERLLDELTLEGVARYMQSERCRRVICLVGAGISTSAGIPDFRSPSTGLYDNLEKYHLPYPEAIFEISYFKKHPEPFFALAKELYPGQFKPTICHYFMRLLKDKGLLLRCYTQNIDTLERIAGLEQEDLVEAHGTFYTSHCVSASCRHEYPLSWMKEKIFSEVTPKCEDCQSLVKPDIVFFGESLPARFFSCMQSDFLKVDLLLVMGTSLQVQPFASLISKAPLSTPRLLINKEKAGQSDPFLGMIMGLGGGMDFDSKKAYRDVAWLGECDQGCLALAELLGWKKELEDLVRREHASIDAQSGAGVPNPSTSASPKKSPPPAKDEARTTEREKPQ", "experiment": "(§1) Inhibition of recombinant GST-tagged human SIRT2 expressed in Escherichia coli at 200 uM using FLUOR DE LYS SIRT2 as substrate preincubated with substrate for 5 mins followed by enzyme addition and measured after 1 hr in presence of NAD+ by fluorescence based assay relative to control", "summary_of_the_method": "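Fluor de Lys assay using GST-SIRT2 produced in-house and acetylated peptide substrate KI179 at 0.7 Km, with NAD+ at 0.9 Km in SIRT assay buffer. Buffer, substrate, NAD+ and compound in DMSO were preincubated 5 min at room temp; enzyme started the 1 h, 37 °C reaction. Developer with nicotinamide was added for 45 min at 37 °C; fluorescence read at ex 370/em 460 nm. SD, n = 3.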"}, "[2]": {"target": "T2, NAD-dependent protein deacetylase sirtuin-1 (Homo sapiens) (UniProt Q96EB6)", "T2 sequence (whole entry)": "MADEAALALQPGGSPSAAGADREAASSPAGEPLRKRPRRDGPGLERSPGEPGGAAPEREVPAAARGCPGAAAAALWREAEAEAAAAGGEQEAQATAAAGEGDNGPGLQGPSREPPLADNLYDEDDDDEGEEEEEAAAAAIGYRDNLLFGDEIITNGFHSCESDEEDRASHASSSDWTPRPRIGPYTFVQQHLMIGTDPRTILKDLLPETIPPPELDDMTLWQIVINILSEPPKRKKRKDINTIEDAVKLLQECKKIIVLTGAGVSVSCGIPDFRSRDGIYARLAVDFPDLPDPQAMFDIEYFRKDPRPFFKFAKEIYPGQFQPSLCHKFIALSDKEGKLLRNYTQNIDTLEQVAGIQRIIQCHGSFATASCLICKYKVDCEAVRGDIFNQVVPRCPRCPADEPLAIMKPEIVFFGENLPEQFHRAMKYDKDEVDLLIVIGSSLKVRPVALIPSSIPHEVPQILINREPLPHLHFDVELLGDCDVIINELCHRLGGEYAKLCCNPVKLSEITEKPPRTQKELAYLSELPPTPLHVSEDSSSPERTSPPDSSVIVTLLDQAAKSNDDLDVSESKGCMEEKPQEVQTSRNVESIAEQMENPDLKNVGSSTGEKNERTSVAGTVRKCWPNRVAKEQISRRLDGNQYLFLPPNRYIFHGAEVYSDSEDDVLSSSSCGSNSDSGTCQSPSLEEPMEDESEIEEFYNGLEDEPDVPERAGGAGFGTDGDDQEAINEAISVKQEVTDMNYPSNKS", "experiment": "Inhibition of recombinant GST-tagged human SIRT1 at 200 uM using FLUOR DE LYS SIRT1 as substrate preincubated with substrate for 5 mins followed by enzyme addition and measured after 1 hr in presence of NAD+ by fluorescence based assay relative to control", "summary_of_the_method": "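Fluor de Lys assay using GST-SIRT1 produced in-house and acetylated peptide substrate KI177 at 0.7 Km, with NAD+ at 0.9 Km in SIRT assay buffer. Buffer, substrate, NAD+ and compound in DMSO were preincubated 5 min at room temp, then enzyme was added and run 1 h at 37 °C. Developer plus nicotinamide was added for 45 min at 37 °C. Read at ex 370/em 460 nm. SD, n = 3.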"}, "[3]": {"target": "T3, NAD-dependent protein deacetylase sirtuin-3, mitochondrial (Homo sapiens) (UniProt Q9NTG7)", "T3 sequence (whole entry)": "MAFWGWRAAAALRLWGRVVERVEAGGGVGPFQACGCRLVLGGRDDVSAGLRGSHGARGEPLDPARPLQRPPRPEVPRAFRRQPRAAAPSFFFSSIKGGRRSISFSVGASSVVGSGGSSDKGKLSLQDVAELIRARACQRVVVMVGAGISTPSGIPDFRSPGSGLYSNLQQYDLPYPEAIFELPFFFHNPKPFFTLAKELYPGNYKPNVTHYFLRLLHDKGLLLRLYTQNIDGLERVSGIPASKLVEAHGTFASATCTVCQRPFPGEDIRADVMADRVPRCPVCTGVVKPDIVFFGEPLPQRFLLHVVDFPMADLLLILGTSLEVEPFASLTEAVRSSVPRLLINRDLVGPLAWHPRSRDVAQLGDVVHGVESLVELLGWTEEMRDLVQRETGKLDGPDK", "experiment": "as §1, with “recombinant N-terminal His-tagged” for “recombinant GST-tagged”, “human sirtuin 3 (102 to 399 residues)” for “human SIRT2”, “using fluor de lys” for “using FLUOR DE LYS”", "summary_of_the_method": "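Purchased recombinant His-SIRT3 was used with Fluor de Lys acetylated peptide substrate KI179 at 0.7 Km and NAD+ at 0.9 Km in SIRT assay buffer. Compound in DMSO was preincubated 5 min at room temp with buffer, substrate and NAD+; enzyme addition began the 1 h, 37 °C reaction. Developer with nicotinamide followed for 45 min at 37 °C; ex 370/em 460 nm read-out. SD, n = 3.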"}}}
{"smiles": "O=S1(=O)NC(CCc2ccccc2)=Cc2ccc(Br)cc21", "values": [{"measurement": "inhibition", "setting": "[1]", "result": 35, "unit": "%"}]}
{"smiles": "O=S1(=O)N=C(CCc2ccccc2)Nc2c(Br)cc(Br)cc21", "values": [{"measurement": "inhibition", "setting": "[1]", "result": 15, "unit": "%"}]}
{"smiles": "O=C1c2ccc(Br)cc2S(=O)(=O)N1CCc1ccccc1", "values": [{"measurement": "inhibition", "setting": "[1]", "result": 4.7, "unit": "%"}, {"measurement": "inhibition", "setting": "[2]", "result": 3.8, "unit": "%"}, {"measurement": "inhibition", "setting": "[3]", "result": 1.6, "unit": "%"}]}
{"smiles": "O=C1c2ccc(Br)cc2S(=O)(=O)N1CCc1cccc([N+](=O)[O-])c1", "values": [{"measurement": "inhibition", "setting": "[1]", "result": 6.2, "unit": "%"}]}
{"smiles": "O=S1(=O)N=C(CCc2cccc(Br)c2)Nc2c(Br)cc(Br)cc21", "values": [{"measurement": "inhibition", "setting": "[1]", "result": 24, "unit": "%"}, {"measurement": "inhibition", "setting": "[2]", "result": 0, "unit": "%"}, {"measurement": "inhibition", "setting": "[3]", "result": 3.2, "unit": "%"}]}
{"smiles": "O=S1(=O)NC(CCc2cccc(Br)c2)Nc2c(Br)cc(Br)cc21", "note": "(centres undefined)", "values": [{"measurement": "inhibition", "setting": "[1]", "result": 59, "unit": "%"}, {"measurement": "inhibition", "setting": "[2]", "result": 9.7, "unit": "%"}, {"measurement": "inhibition", "setting": "[3]", "result": 9.9, "unit": "%"}]}
{"smiles": "O=C1c2ccc(Br)cc2S(=O)(=O)N1CCc1ccc(O)cc1", "values": [{"measurement": "inhibition", "setting": "[1]", "result": 12, "unit": "%"}, {"measurement": "inhibition", "setting": "[2]", "result": 5.2, "unit": "%"}, {"measurement": "inhibition", "setting": "[3]", "result": 15, "unit": "%"}]}
{"smiles": "O=C1c2ccccc2S(=O)(=O)N1CCc1ccccc1", "values": [{"measurement": "inhibition", "setting": "[1]", "result": 34, "unit": "%"}, {"measurement": "inhibition", "setting": "[2]", "result": 14, "unit": "%"}, {"measurement": "inhibition", "setting": "[3]", "result": 14, "unit": "%"}]}
{"smiles": "CCCCCc1cc(=O)c2cc(Cl)cc(Br)c2[nH]1", "values": [{"measurement": "inhibition", "setting": "[1]", "result": 26, "unit": "%"}]}
{"smiles": "O=c1cc(Cc2ccccc2)[nH]c2c(Br)cc(Cl)cc12", "values": [{"measurement": "inhibition", "setting": "[1]", "result": 58, "unit": "%"}, {"measurement": "inhibition", "setting": "[2]", "result": 7.6, "unit": "%"}, {"measurement": "inhibition", "setting": "[3]", "result": 41, "unit": "%"}]}
{"smiles": "CCCCCC1Nc2c(Br)cc(Br)cc2S(=O)(=O)N1", "note": "(centres undefined)", "values": [{"measurement": "inhibition", "setting": "[1]", "result": 32, "unit": "%"}, {"measurement": "inhibition", "setting": "[2]", "result": 4.4, "unit": "%"}, {"measurement": "inhibition", "setting": "[3]", "result": 5.8, "unit": "%"}]}
{"smiles": "O=c1ccc2cc(CCC3Nc4c(Br)cc(Br)cc4S(=O)(=O)N3)ccc2[nH]1", "note": "(centres undefined)", "values": [{"measurement": "inhibition", "setting": "[1]", "result": 74, "unit": "%"}, {"measurement": "inhibition", "setting": "[2]", "result": 25, "unit": "%"}, {"measurement": "inhibition", "setting": "[3]", "result": 28, "unit": "%"}]}
{"smiles": "O=C1c2ccccc2S(=O)(=O)N1CCCc1cccnc1", "values": [{"measurement": "inhibition", "setting": "[1]", "result": 12, "unit": "%"}, {"measurement": "inhibition", "setting": "[2]", "result": 17, "unit": "%"}, {"measurement": "inhibition", "setting": "[3]", "result": 14, "unit": "%"}]}
{"smiles": "O=S1(=O)N=C(CCc2ccc(Br)cc2)Nc2c(Br)cc(Br)cc21", "values": [{"measurement": "inhibition", "setting": "[1]", "result": 10, "unit": "%"}]}
{"smiles": "CCCCCN1C(=O)c2ccccc2S1(=O)=O", "values": [{"measurement": "inhibition", "setting": "[1]", "result": 34, "unit": "%"}]}
{"smiles": "CCCCCc1cc(=O)c2cc(Cl)cc(Br)c2o1", "values": [{"measurement": "inhibition", "setting": "[2]", "result": 9.8, "unit": "%"}, {"measurement": "inhibition", "setting": "[3]", "result": 4.5, "unit": "%"}]}
{"smiles": "O=C1CCC(=O)N1CCN1C(=O)c2ccc(Br)cc2S1(=O)=O", "values": [{"measurement": "inhibition", "setting": "[1]", "result": 13, "unit": "%"}]}
{"smiles": "CCCCC1=Cc2ccccc2S(=O)(=O)N1", "values": [{"measurement": "inhibition", "setting": "[1]", "result": 12, "unit": "%"}]}
{"smiles": "CCOC(=O)CCCN1C(=O)c2ccccc2S1(=O)=O", "values": [{"measurement": "inhibition", "setting": "[1]", "result": 13, "unit": "%"}, {"measurement": "inhibition", "setting": "[2]", "result": 8.7, "unit": "%"}, {"measurement": "inhibition", "setting": "[3]", "result": 7.2, "unit": "%"}]}
{"smiles": "COC(=O)CCCCc1cc(=O)c2cc(Cl)cc(Br)c2[nH]1", "values": [{"measurement": "inhibition", "setting": "[1]", "result": 53, "unit": "%"}]}
{"smiles": "O=S1(=O)NC(CCc2ccccc2)=Cc2ccccc21", "values": [{"measurement": "inhibition", "setting": "[1]", "result": 15, "unit": "%"}]}
{"smiles": "O=C1c2ccc(Br)cc2S(=O)(=O)N1CCc1cccc(Br)c1", "values": [{"measurement": "inhibition", "setting": "[1]", "result": 15, "unit": "%"}]}
{"smiles": "O=c1cc(CCc2ccccc2)oc2c(Br)cc(Cl)cc12", "values": [{"measurement": "inhibition", "setting": "[1]", "result": 75, "unit": "%"}]}
{"smiles": "O=S1(=O)NC(CCc2ccccc2)Nc2c(Br)cc(Br)cc21", "note": "(centres undefined)", "values": [{"measurement": "inhibition", "setting": "[1]", "result": 47, "unit": "%"}, {"measurement": "inhibition", "setting": "[2]", "result": 4.6, "unit": "%"}, {"measurement": "inhibition", "setting": "[3]", "result": 54, "unit": "%"}]}
{"smiles": "CCCCCN1C(=O)c2ccc(Br)cc2S1(=O)=O", "values": [{"measurement": "inhibition", "setting": "[1]", "result": 6.9, "unit": "%"}]}
{"smiles": "CCCCC1=Cc2ccc(Br)cc2S(=O)(=O)N1", "values": [{"measurement": "inhibition", "setting": "[1]", "result": 29, "unit": "%"}]}
